# Activity calls are given as the source filed them. The calls are words filed in the database; no cut-off is given here.
# Experiments:
# [1] = target: 5-hydroxytryptamine receptor 2A (Rattus norvegicus, UniProt P14842); experiment: Binding affinity was measured against 5-hydroxytryptamine 2A receptor by displacement of [3H]- ketanserin by lysergic acid amides
# How it was run: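 Rat frontal cortex membranes from pooled male Sprague-Dawley rats, preincubated at 37 °C, in 50 mM Tris HCl (pH 7.4) with 0.5 mM Na2EDTA, 0.1% ascorbate, 10 μM pargyline and 5.7 mM CaCl2. Triplicates. Three to four experiments combined.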
# Rattus norvegicus [2] = experiment: Compound was tested for its effect on animals. Value reported as number of rats disrupted in trained rats at a dose of 47 (nmol/kg); type: functional
# How it was run: (§1)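 Two-lever drug discrimination in food-restricted rats (~80% free-feeding weight) trained on FR 50 to tell saline from LSD tartrate (186 nmol/kg, 0.08 mg/kg ip, 30 min pre-session). Test drugs were given ip in saline, 1 mL/kg. Test sessions ran under extinction, ending at 50 presses on either lever. Testing required 85% training accuracy. Counts of rats tested and disrupted were recorded, plus the percentage selecting the drug lever.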
# Rattus norvegicus [3] = experiment: Compound was tested for its effect on animals. Value reported as number of rats disrupted in trained rats at a dose of 93 (nmol/kg); type: functional; how it was run: as §1
# Rattus norvegicus [4] = experiment: Compound was tested for its effect on animals. Value reported as number of rats disrupted in trained rats at a dose of 186 (nmol/kg); type: functional; how it was run: as §1
# Rattus norvegicus [5] = experiment: Compound was tested for its effect on animals. Value reported as number of rats disrupted in trained rats at a dose of 23 (nmol/kg); type: functional; how it was run: as §1
# Rattus norvegicus [6] = experiment: Effective dose in trained rats was determined at a dose of 12 (nmol/kg); type: functional
# Rattus norvegicus [7] = experiment: Compound was tested for its effect on animals. Value reported as number of rats disrupted in trained rats at a dose of 12 (nmol/kg); type: functional; how it was run: as §1
# Rattus norvegicus [8] = experiment: Percentage of animals selecting drug lever in trained rats at a dose 23 (nmol/kg); type: functional; how it was run: as §1
# Rattus norvegicus [9] = experiment: Percentage of animals selecting drug lever in trained rats at a dose 47 (nmol/kg); type: functional
# How it was run: (§2)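 Drug-naive rats held at about 80% of free-feeding weight were trained on a two-lever FR50 food schedule to tell ip LSD tartrate (186 nmol/kg, 0.08 mg/kg) from saline, given 30 min before sessions. Test drugs were given ip in saline (1 mL/kg). Tests ran under extinction and ended at 50 presses on either lever. Rats had to hold 85% correct on training days. Read-out was % selecting the drug lever per dose.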
# Rattus norvegicus [10] = experiment: Percentage of animals selecting drug lever in trained rats at a dose 93 (nmol/kg); type: functional; how it was run: as §2
# Rattus norvegicus [11] = experiment: Potency in trained rats was determined with relative to reference compound […] at a dose of 12 (nmol/kg); type: functional
# Rattus norvegicus [12] = experiment: Percentage of animals selecting drug lever in 1-Trained rats at a dose 186 (nmol/kg); type: functional; how it was run: as §1
# Rattus norvegicus [13] = experiment: Percentage of animals selecting drug lever in trained rats at a dose 12 (nmol/kg); type: functional; how it was run: as §1
# [14] = target: T1, 5-hydroxytryptamine receptor 1A (Rattus norvegicus, UniProt P19327); experiment: Binding affinity was measured against 5-hydroxytryptamine 1A receptor by displacement of [3H]8-OH-DPAT by lysergic acid amides
# T1 sequence (P19327 whole entry): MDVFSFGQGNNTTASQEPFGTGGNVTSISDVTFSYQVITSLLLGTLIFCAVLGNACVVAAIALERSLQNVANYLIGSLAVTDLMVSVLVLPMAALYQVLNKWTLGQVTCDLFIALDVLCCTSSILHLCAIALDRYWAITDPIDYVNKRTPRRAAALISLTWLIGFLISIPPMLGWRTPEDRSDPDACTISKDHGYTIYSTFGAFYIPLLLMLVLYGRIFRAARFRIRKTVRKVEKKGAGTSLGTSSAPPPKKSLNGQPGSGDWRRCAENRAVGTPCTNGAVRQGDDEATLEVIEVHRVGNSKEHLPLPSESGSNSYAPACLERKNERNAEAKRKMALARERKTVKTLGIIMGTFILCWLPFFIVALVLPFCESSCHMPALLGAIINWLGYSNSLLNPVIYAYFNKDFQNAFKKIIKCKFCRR
# How it was run: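 Rat hippocampal membranes from pooled male Sprague-Dawley rats, preincubated at 37 °C, in 50 mM Tris HCl (pH 7.4) with 0.5 mM Na2EDTA, 0.1% ascorbate and 10 μM pargyline. Competition against 0.75 nM [3H]-8-OH-DPAT for 10 min at 37 °C, then GF/C filtration and scintillation counting. Triplicates. Three to four experiments combined, analysed with EBDA/LIGAND.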
# Rattus norvegicus [15] = experiment: Compound was tested for its effect on animals. Value reported as number of rats disrupted in trained rats at a dose of 86 (nmol/kg); type: functional; how it was run: as §1
# Rattus norvegicus [16] = experiment: Compound was tested for its effect on animals. Value reported as number of rats disrupted in trained rats at a dose of 426 (nmol/kg); type: functional; how it was run: as §1
# Rattus norvegicus [17] = experiment: Compound was tested for its effect on animals. Value reported as number of rats disrupted in trained rats at a dose of 171 (nmol/kg); type: functional; how it was run: as §1
# Rattus norvegicus [18] = experiment: Compound was tested for its effect on animals. Value reported as number of rats disrupted in trained rats at a dose of 213 (nmol/kg); type: functional; how it was run: as §1
# Rattus norvegicus [19] = experiment: Effective dose in trained rats was determined at a dose of 86 (nmol/kg); type: functional, organism-based
# Rattus norvegicus [20] = experiment: Compound was tested for its effect on animals. Value reported as number of rats disrupted in trained rats at a dose of 128 (nmol/kg); type: functional; how it was run: as §1
# Rattus norvegicus [21] = experiment: Percentage of animals selecting drug lever in trained rats at a dose 426 (nmol/kg); type: functional; how it was run: as §1
# Rattus norvegicus [22] = experiment: Percentage of animals selecting drug lever in trained rats at a dose 86 (nmol/kg); type: functional; how it was run: as §2
# Rattus norvegicus [23] = experiment: Percentage of animals selecting drug lever in trained rats at a dose 128 (nmol/kg); type: functional; how it was run: as §1
# Rattus norvegicus [24] = experiment: Percentage of animals selecting drug lever in trained rats at a dose 171 (nmol/kg); type: functional; how it was run: as §1
# Rattus norvegicus [25] = experiment: Percentage of animals selecting drug lever in trained rats at a dose 213 (nmol/kg); type: functional; how it was run: as §1
# Rattus norvegicus [26] = experiment: Compound was tested for its effect on animals. Value reported as number of rats disrupted in trained rats at a dose of 639 (nmol/kg); type: functional; how it was run: as §1
# Rattus norvegicus [27] = experiment: Effective dose in trained rats was determined at a dose of 213 (nmol/kg); type: functional, organism-based
# Rattus norvegicus [28] = experiment: Percentage of animals selecting drug lever in trained rats at a dose 639 (nmol/kg); type: functional; how it was run: as §2
# Rattus norvegicus [29] = experiment: Compound was tested for its effect on animals. Value reported as number of rats disrupted in trained rats at a dose of 500 (nmol/kg); type: functional; how it was run: as §1
# Rattus norvegicus [30] = experiment: Compound was tested for its effect on animals. Value reported as number of rats disrupted in trained rats at a dose of 63 (nmol/kg); type: functional; how it was run: as §1
# Rattus norvegicus [31] = experiment: Compound was tested for its effect on animals. Value reported as number of rats disrupted in trained rats at a dose of 250 (nmol/kg); type: functional; how it was run: as §1
# Rattus norvegicus [32] = experiment: Effective dose in trained rats was determined at a dose of 63 (nmol/kg) Value in parentheses are with 95% confidence intervals; type: functional
# Rattus norvegicus [33] = experiment: Compound was tested for its effect on animals. Value reported as number of rats disrupted in trained rats at a dose of 125 (nmol/kg); type: functional; how it was run: as §1
# Rattus norvegicus [34] = experiment: Percentage of animals selecting drug lever in trained rats at a dose 250 (nmol/kg); type: functional; how it was run: as §1
# Rattus norvegicus [35] = experiment: Percentage of animals selecting drug lever in trained rats at a dose 500 (nmol/kg); type: functional; how it was run: as §2
# Rattus norvegicus [36] = experiment: Percentage of animals selecting drug lever in trained rats at a dose 63 (nmol/kg); type: functional; how it was run: as §2
# Rattus norvegicus [37] = experiment: Potency in trained rats was determined with relative to reference compound […] at a dose of 63 (nmol/kg); type: functional
# Rattus norvegicus [38] = experiment: Percentage of animals selecting drug lever in trained rats at a dose 125 (nmol/kg); type: functional; how it was run: as §1
# Chain of 5-hydroxytryptamine receptor 2A (P14842 whole entry): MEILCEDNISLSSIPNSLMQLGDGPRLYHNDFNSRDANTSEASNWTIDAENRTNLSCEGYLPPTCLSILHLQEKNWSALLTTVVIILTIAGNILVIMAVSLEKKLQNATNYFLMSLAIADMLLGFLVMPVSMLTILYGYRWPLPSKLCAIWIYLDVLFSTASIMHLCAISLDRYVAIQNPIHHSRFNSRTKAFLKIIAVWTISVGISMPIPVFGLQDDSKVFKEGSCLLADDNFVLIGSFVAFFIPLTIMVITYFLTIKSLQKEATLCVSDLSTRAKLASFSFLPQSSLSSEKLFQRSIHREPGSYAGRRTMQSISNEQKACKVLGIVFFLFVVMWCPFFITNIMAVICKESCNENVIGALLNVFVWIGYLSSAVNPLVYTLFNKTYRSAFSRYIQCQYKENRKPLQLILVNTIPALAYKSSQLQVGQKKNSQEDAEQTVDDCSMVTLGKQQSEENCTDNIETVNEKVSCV
compound,measurement,setting,value
CC[C@@H](C)NC(=O)[C@@H]1C=C2c3cccc4[nH]cc(c34)C[C@H]2N(C)C1,Ki,[1],8.8 nM
same,D,Rattus norvegicus [2],0%
same,D,Rattus norvegicus [3],0%
same,D,Rattus norvegicus [4],0%
same,D,Rattus norvegicus [5],0%
same,ED50,Rattus norvegicus [6],0.033 µmol/kg
same,D,Rattus norvegicus [7],0%
same,SDL,Rattus norvegicus [8],50%
same,SDL,Rattus norvegicus [9],75%
same,SDL,Rattus norvegicus [10],75%
same,Potency,Rattus norvegicus [11],1.45
same,SDL,Rattus norvegicus [12],88%
same,SDL,Rattus norvegicus [13],13%
CCCC[C@@H](C)NC(=O)[C@@H]1C=C2c3cccc4[nH]cc(c34)C[C@H]2N(C)C1,Ki,[14],0.32 nM
same,Ki,[1],16 nM
same,D,Rattus norvegicus [15],10%
same,D,Rattus norvegicus [16],0%
same,D,Rattus norvegicus [17],0%
same,D,Rattus norvegicus [18],27%
same,ED50,Rattus norvegicus [19],Weak activity
same,D,Rattus norvegicus [20],0%
same,SDL,Rattus norvegicus [21],0%
same,SDL,Rattus norvegicus [22],22%
same,SDL,Rattus norvegicus [23],40%
same,SDL,Rattus norvegicus [24],55%
same,SDL,Rattus norvegicus [25],50%
CCCCC(C)NC(=O)[C@@H]1C=C2c3cccc4[nH]cc(c34)C[C@H]2N(C)C1 (some centres undefined),Ki,[14],4.9 nM
same,Ki,[1],55 nM
same,D,Rattus norvegicus [26],12.5%
same,D,Rattus norvegicus [16],30%
same,D,Rattus norvegicus [18],30%
same,ED50,Rattus norvegicus [27],inactive
same,SDL,Rattus norvegicus [21],0%
same,SDL,Rattus norvegicus [28],0%
same,SDL,Rattus norvegicus [25],29%
CCC(CC)NC(=O)[C@@H]1C=C2c3cccc4[nH]cc(c34)C[C@H]2N(C)C1,Ki,[14],2.1 nM
same,Ki,[1],8 nM
same,D,Rattus norvegicus [29],14%
same,D,Rattus norvegicus [30],0%
same,D,Rattus norvegicus [31],0%
same,ED50,Rattus norvegicus [32],0.052 µmol/kg
same,D,Rattus norvegicus [33],0%
same,SDL,Rattus norvegicus [34],85%
same,SDL,Rattus norvegicus [35],92%
same,SDL,Rattus norvegicus [36],58%
same,Potency,Rattus norvegicus [37],0.92
same,SDL,Rattus norvegicus [38],67%
CCCCCC(C)NC(=O)[C@@H]1C=C2c3cccc4[nH]cc(c34)C[C@H]2N(C)C1 (some centres undefined),Ki,[14],14 nM
same,Ki,[1],357 nM

# Reference: ChEMBL document CHEMBL1128272, “Stereoselective LSD-like activity in a series of d-lysergic acid amides of (R)- and (S)-2-aminoalkanes” (J Med Chem, 1995)
